CDK5 p35 inh – blocks human CDK5/p35 kinase activity | Q00535+Q15078 | Recombinant CDK5/p35, ADP-Glo luminescence, 60 min | inhibition, % at 10 µM | 0.01% of 330,000 active | AID 488839;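 active means highest replicate inhibition of at least 50% and at least 75% of replicates reaching 50%; inconclusive means only one of the two criteria met; inactive means both criteria failed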;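 further: plate controls were DMSO neutral control for no effect and GW8510 at 10 µM for full effect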
Cneo AK release – causes C. neoformans cell lysis | adenylate kinase release luminescence, 4 h; normalised: neutral wells 0, clomiphene wells 100 | 0.2% of 360,000 active | lysis activity, % at 15 µM;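 active means mean lysis activity across replicates of at least 80%, whatever share of replicates individually reach that level; inactive means mean lysis activity below 80%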
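Assay system: log-phase C. neoformans yeast / Quantity: yeast cell density of 5 × 10^6 cells/mL / Medium: fresh YPD growth medium / Compound: single dose / Timing: static 4 h at 37 °C with compound, 1 h detection / Measured by: adenylate kinase release luminescence / Read-out: lysis from increased AK signal / Benchmarks: Clomiphene as positive lysis control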
dFosB act-1 – enhances mouse delta FosB homodimer DNA binding | purified delta FosB, TAMRA-CDK5 oligo fluorescence polarization; percent of positive-control signal above neutral wells | P13346 | activation, % at 25 µM | 0.99% of 340,000 active;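 active means mean activation above about 17%, with every replicate also reaching it, limit read from the data, passing the limit was not always enough; inconclusive means only one of the two conditions met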
Target sequence (P13346 whole entry, looked up): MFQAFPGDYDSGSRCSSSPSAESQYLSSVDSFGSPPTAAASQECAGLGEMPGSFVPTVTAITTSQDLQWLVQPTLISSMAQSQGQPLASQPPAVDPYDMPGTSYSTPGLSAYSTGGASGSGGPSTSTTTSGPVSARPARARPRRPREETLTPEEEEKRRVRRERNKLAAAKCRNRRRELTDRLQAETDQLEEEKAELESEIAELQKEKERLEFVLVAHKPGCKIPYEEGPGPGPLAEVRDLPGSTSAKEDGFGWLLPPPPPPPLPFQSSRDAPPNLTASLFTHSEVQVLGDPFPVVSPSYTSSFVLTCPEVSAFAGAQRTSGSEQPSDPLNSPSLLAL
GSIS activator – primary screen for activators of insulin secretion dependent on glucose, INS-1E cells, GLuc reporter luminescence; INS-1E GLuc reporter insulin secretion, 2-3 h; activation, % at 16.6 µM; 0.61% of 370,000 active; AID 743287;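 active means lowest replicate activation of at least 40%, so every replicate reaches that level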;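 further: 0% = median of neutral control wells and 100% = median of IBMX positive control wells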
PAX8 reporter – lowers PAX8-driven luciferase in RMG-I cells | RMG-I TPO-luciferase reporter, SteadyGlo, 24 h | inhibition, % at 12.6 µM | 1.2% of 360,000 active | AID 652154;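 active means mean replicate inhibition at least 60% with every replicate also reaching 60%; inconclusive means only one of the two criteria is met; inactive means mean below 60% and not all replicates reaching 60%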;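 further: luciferase light reporting Pax8 driven TPO promoter activity; plate controls were median of neutral control wells for no effect and mitoxantrone controls for full effect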
Env fusion inh – inhibitors of HIV Env-mediated cell fusion; HeLa-JRFL Env/CEM21 cell fusion, luciferase; inhibition, % at 12.3 µM; 1.1% of 360,000 active; AID 651610;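 active means mean replicate inhibition score of at least 50 and every replicate individually at or above 50; inconclusive means only one of the two criteria met; inactive means mean below 50 and not all replicates reaching 50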;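 further: 0% = plate neutral controls and 100% = maraviroc near 300 nM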
dFosB act-2 – enhances mouse delta FosB homodimer binding to DNA; shares compounds with dFosB act-1; purified delta FosB, TAMRA-CDK5 oligo fluorescence polarization; normalised: neutral wells 0, positive control 100; activation, % at 24.9 µM; 2,400 tested, under 10 active;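 active means highest replicate activation at or above 34% and every replicate reaching that threshold; inconclusive means meets only one of the two criteria; inactive means meets neither criterion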;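 further: higher polarization means more probe DNA bound by delta FosB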
Starred values were filed as active, the others as inactive; u = inconclusive; x = no result shown; [ ] = remark or other dose. Compounds with a hit are over-represented: about 2.9% of the library has one in this group of screens.

SMILES | CDK5 p35 inh | Cneo AK release | dFosB act-1 | GSIS activator | PAX8 reporter | Env fusion inh | dFosB act-2
Cc1ccc(NC(=O)c2ccc(OC(=O)CCN3C(=O)c4ccccc4C3=O)cc2)cc1 | -2 | 0 | 35* | x | -207 | -113 | 0
CCc1nc(C)cn1S(=O)(=O)c1ccc([N+](=O)[O-])cc1 | -2 | 9 | -6 | -2 | -6 | -5 | x
O=C(COC(=O)CNS(=O)(=O)/C=C/c1ccccc1)Nc1cccc2ccccc12 | 1 | x | 27* | -2 | 10 | -6 | -4
C=CCn1c(COc2ccccc2F)nnc1SCC(=O)Nc1cc(C)on1 | -1 | x | 18* | -3 | 5 | 29 | u
O=C(CCCCC(=O)NN=Cc1ccc(Cl)cc1)NN=Cc1ccc(Cl)cc1 | 1 | x | 25* | 7 | -13 | -193 | 1
C[C@H](CO)N1C[C@H](C)[C@@H](CN(C)C(=O)Nc2ccc(F)cc2)OCCCC[C@H](C)Oc2ccc(NC(=O)C3CCCCC3)cc2C1=O | x | 44 | x | -1 | -3 | -29[16.7 µM] | x
O=C(COC(=O)/C=C/c1cccc(Cl)c1)Nc1ccc2[nH]c(=O)[nH]c2c1 | 0 | x | 27* | -6 | -5 | x | 0
C[C@H](CO)N1C[C@H](C)[C@H](CN(C)Cc2ccccn2)Oc2cc(C3=CCCC3)ccc2S1(=O)=O | x | 0 | x | -10 | -10 | x | x
Cc1onc(-c2ccccc2)c1C(=O)Nc1ccccc1NC(=O)c1c(-c2ccccc2)noc1C | 1 | -1 | -2 | 6 | -5 | 4 | x
Cc1noc(C)c1NC(=O)Nc1ccc2c(c1)CC(=O)N([C@@H](C)CO)C[C@H](C)[C@H](CN(C)C(=O)Nc1ccc3c(c1)OCO3)O2 | x | -2 | x | 14 | -12 | -1[16.7 µM] | x
CO[C@@H]1CN(C)C(=O)c2cc(NC(=O)C3CC3)ccc2OC[C@H](C)N(C(=O)C2CCOCC2)C[C@H]1C | x | -3 | x | -1 | -4 | -33[16.7 µM] | x
Cc1c(Cl)cccc1NC(=O)Cn1nnc(C(=O)NCc2cccs2)c1N | 0 | x | 39* | 29 | 25 | 1 | -3
CNC[C@H]1Oc2ccc(NS(=O)(=O)c3ccc(Cl)cc3)cc2C(=O)N([C@H](C)CO)C[C@@H]1C | x | -41 | x | 16 | -20 | x | x
O=C(Nc1ccc2nn(-c3ccc(F)cc3)nc2c1)c1cccnc1 | -1 | x | 30* | -3 | -36 | -34 | 2
COCC1CC(c2ccccc2)OC(c2ccc(NC(=O)CCCCCCC(=O)O)cc2)O1 (stereo not given) | x | 4 | x | x | -1 | -4[16.7 µM] | x
O=C(COC(=O)/C=C/c1cccc(C(F)(F)F)c1)NC(=O)NCc1ccccc1 | -1 | -1 | 24* | 0 | 17 | -18 | 2
CCCCN1C(C)=CC(=C2C(=O)c3ccccc3C2=O)C=C1C | 1 | x | -3 | -1 | -2 | -41 | x
COCC(=O)Nc1ccc2c(c1)C(=O)N(C)C[C@@H](OC)[C@H](C)CN(C(=O)c1ccccc1)[C@@H](C)CO2 | x | 52 | x | -14 | -5 | -10[16.7 µM] | x
C#CCOCCOCCOCCNc1nc(N2CCN(C(=O)[C@H](CCCN=C(N)N)n3cc(C(N)[C@H](C)CC)nn3)CC2)nc(N2CCN(C(=O)[C@H](CCCN=C(N)N)n3cc(C(N)[C@@H](C)CC)nn3)CC2)n1 (stereo not given in full) | 2 | 2 | 22* | x | x | x | -5
CC(=O)Nc1ccc(NC(=O)C2CCCN(c3nnc(-n4cccc4)s3)C2)cc1 (stereo not given) | 2 | x | 31* | x | x | x | 0
COc1ccc(OCCOc2ccccc2[N+](=O)[O-])cc1 | -2 | x | -3 | 4 | -136 | -12 | x
CC(=O)c1ccc(NC(=O)c2ccc(COc3ccccc3[N+](=O)[O-])o2)cc1 | x | -1 | 27* | -6 | -1 | 7 | 2
C[C@@H]1CN([C@H](C)CO)S(=O)(=O)c2ccc(Br)cc2O[C@H]1CN(C)CC1CCCC1 | x | 55 | x | -16 | -25 | 13[16.7 µM] | x
C[C@@H]1CN(C)C(=O)c2cc(NS(C)(=O)=O)ccc2O[C@H]1CN(C)C | x | x | x | 14 | x | x | x
CCC(C)NS(=O)(=O)c1ccc(NC(=O)C(Sc2ccccc2)c2ccccc2)cc1 (stereo not given) | 3 | 1 | -6 | x | 38 | x | x
SMILES | CDK5 p35 inh | Cneo AK release | dFosB act-1 | GSIS activator | PAX8 reporter | Env fusion inh | dFosB act-2
COCC(=O)N(C)C[C@H]1Oc2ncc(-c3ccccc3F)cc2C(=O)N([C@H](C)CO)C[C@@H]1C | x | 3 | x | 17 | -16 | -11[16.7 µM] | x
Cc1cc(C)c(S(=O)(=O)c2ccc(Cl)cc2)c(Cl)n1 | 1 | x | 2 | 34 | 9 | 4 | x
O=C(Nc1cccc(S(=O)(=O)N2CCCCC2)c1)c1c2c(nc3ccccc13)CCN(Cc1ccccc1)C2 | -1 | x | 52* | x | 7 | -24 | -2
COc1ccc(-c2cc(C(=O)Nc3nc4c(C)cccc4s3)c3ccccc3n2)cc1OC | 1 | x | 39* | -3 | x | x | 1
Cc1ccc(C)c(-n2nnnc2SCC(=O)c2ccc3c(c2)NC(=O)CO3)c1 | 0 | -2 | 68* | x | 17 | 6 | 1
O=C(Nc1ccc(Cl)cc1)Nc1nc(-c2ccccc2)cs1 | 1 | x | 30* | -2 | 5 | 11 | 6
COc1ccc(C(C)=O)cc1CSc1nc2ccccc2c(=O)n1-c1cccc(C)c1 | x | -1 | 25* | 4 | x | x | 5
COC(=O)C1=C(C)N(Cc2ccc(C(F)(F)F)cc2)C(=NCc2ccccc2C(F)(F)F)NC1c1ccccc1 (stereo not given) | x | x | x | 29 | 10 | -158 | x
CCC(=O)Nc1nnc(SCC(=O)NCc2ccc3c(c2)OCO3)s1 | -3 | -1 | 23* | 22 | -1 | 18 | -1
O=C(Nc1ccc(NC(=O)c2ccco2)c(Cl)c1)c1ccc2c(c1)OCCO2 | 1 | -5 | 60* | 8 | -49 | -56 | 1
CC=Cc1ccc2n(c1=O)C[C@H]1[C@H](CO)[C@@H](C(=O)NCC(F)(F)F)[C@@H]2N1C(=O)C1CC1 (mixture of isomers) | x | -3 | x | 3 | x | x | x
CC1Nc2ncnc(N3CCc4ccccc4C3)c2N(Cc2ccc(Br)cc2)C1=O (stereo not given) | 0 | 1 | 51* | -14 | 21 | -19 | -1
COc1ccccc1NS(=O)(=O)c1cccc(C(=O)N/N=C/c2ccc(NC(C)=O)cc2)c1 | 2 | x | 29* | 6 | 0 | -10 | -1
CCN(CC)CCN(C(=O)c1ccc2c(c1)CCCC2)c1nc2c(C)cccc2s1 | 0 | 25 | 29* | -7 | 10 | 27 | -5
O=C(Nc1ccc(Cl)cc1)Nc1ccc(-c2cnco2)cc1 | 1 | 0 | 39* | 25 | -39 | -4 | 3
O=C(CSc1nc2ccccc2c(=O)n1-c1ccccc1)c1c[nH]c2ccccc12 | -1 | x | 29* | 0 | 2 | 20 | 5
Cc1nc2c(sc(=S)n2Cc2ccco2)c(=O)n1CC(=O)Nc1cc(F)ccc1F | x | 1 | 103* | 8 | 1 | 13 | 2
COCC(=O)Nc1ccc2c(c1)C(=O)N(C)C[C@H](OC)[C@H](C)CN(CC1CC1)[C@H](C)CO2 | x | 2 | x | 1 | -4 | x | x
COc1ccc(Br)cc1-c1noc(-c2ccccc2)n1 | -3 | -12 | 27* | x | x | x | u
C[C@@H]1CCCCO[C@H](CN(C)S(=O)(=O)c2cccs2)[C@H](C)CN([C@H](C)CO)C(=O)c2cc(NC(=O)C3CCCCC3)ccc2O1 | x | 1 | x | -24 | x | 6[16.7 µM] | x
C[C@H]1CCCCO[C@H](CN(C)Cc2ccc(C(F)(F)F)cc2)[C@@H](C)CN([C@@H](C)CO)C(=O)c2cc(NC(=O)CCCN(C)C)ccc2O1 | x | 4 | x | 27 | x | 0[16.7 µM] | x

Bioassay records as filed in PubChem BioAssay.
